For 36 molecules, MIC, IC50 and Ratio results are on record in ChEMBL document CHEMBL1153363, “Structure-activity relationships for a series of quinoline-based compounds active against replicating and nonreplicating Mycobacterium tuberculosis” (J Med Chem, 2009).

In brackets after ≈: the same amount, converted by molar mass. Bounds are passed on as bounds.

The MIC is the lowest concentration found to suppress growth. In general, IC50 refers to the concentration at which inhibition is half-maximal.

For assay [1], the system named is Mycobacterium tuberculosis. Nature of the assay: Antitubercular activity against non replicating persistent form of Mycobacterium tuberculosis H37Rv ATCC 27294 after 10 days by LORA. Conditions: 240 h. It is filed as functional. The essentials: (§1)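 Recombinant H37Rv (pFCA-luxAB, V. harveyi luciferase, acetamidase promoter), low-oxygen adapted in fermentor, washed in PBS, stored at -80 °C. About 10⁵ cfu/mL of thawed cells exposed to two-fold serial dilutions in 7H12, 10 days anaerobic at 37 °C. Luminescence read after 28 h aerobic recovery (5% CO₂). MIC = lowest concentration preventing recovery (90% reduction versus untreated), read graphically.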

For assay [2], the system named is Mycobacterium tuberculosis. Briefly: Antitubercular activity against replicating form of Mycobacterium tuberculosis H37Rv ATCC 27294 after 7 days by microplate alamar blue assay. It is filed as functional. The note with it: 168 h. In a few lines:
(§2)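 12.8 mM DMSO stocks; two-fold dilutions in Middlebrook 7H12 broth, final 128 to 0.5 µM. Inoculum 2 × 10⁵ cfu/mL, 37 °C. On day 7, Tween 80 plus Alamar Blue added; fluorescence read (ex 530/em 590 nm) after 16-24 h more. MIC = lowest concentration giving ≥90% fluorescence drop versus bacteria-only controls; mean of two runs. RMP and INH positive controls.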
On the technique in general: The colour change of resazurin is a common sign of viable cells or microbes.

In the next assay the test system is Vero. Briefly: Cytotoxicity against african green monkey Vero cells after 72 hrs by Cell titer assay. In kind it is cell-based, Chlorocebus sabaeus. The essentials:
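Vero CCL-81 cells, log phase. Samples from 12.8 mM DMSO stocks in geometric 3-fold dilutions in MEM with 10% FBS, 25 mM HEPES, 0.2% NaHCO₃ and 2 mM glutamine; DMSO ≤1% v/v final. Run in duplicate, 72 h at 37 °C, 5% CO₂. Viability by CellTiter 96 aqueous assay, absorbance 490 nm; IC50 from curve fitting.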

For assay [3], the system named is Mycobacterium tuberculosis. Nature of the assay: Ratio of MIC for non replicating persistent form of Mycobacterium tuberculosis H37Rv ATCC 27294 by LORA to MIC for replicating form of Mycobacterium tuberculosis H37Rv ATCC 27294 by microplate alamar blue assay. It is filed as functional.
In assay [4] the test system is Mycobacterium tuberculosis. Briefly: Antitubercular activity against replicating form of Mycobacterium tuberculosis. In kind it is functional. The essentials: as §2
Assay [5] relates to Mycobacterium tuberculosis. Briefly: Antitubercular activity against non replicating persistent form of Mycobacterium tuberculosis. In kind it is functional. The essentials: as §1
For assay [6], the system named is Mycobacterium tuberculosis. Briefly: Antitubercular activity against Mycobacterium tuberculosis. It is filed as functional. In a few lines:
as §2

Where [7] appears, read: Chlorocebus sabaeus, Vero, 72 h.

As for `CCOC(=O)c1cc(COc2cc(C(F)(F)F)nc3c(Cl)cccc23)on1`, the MIC in assay [1] came out at 49.3 µM (≈ 19.8 µg/mL); in assay [2], 62.9 µM (≈ 25.2 µg/mL).

`CCOC(=O)c1cc(COc2cc(C(F)(F)F)nc3c(F)cccc23)on1` yielded an IC50 in the assay on Vero (setting [7]) of more than 128 µM. Also, the figures for the MIC in assay [1] and in assay [2] were 39 µM (≈ 15 µg/mL) and 11.3 µM (≈ 4.34 µg/mL), respectively.

`CCOC(=O)c1cc(COc2cc(C(F)(F)F)nc3cc(Cl)cc(Cl)c23)on1` showed an IC50 with Vero (setting [7]) of more than 128 µM. Moreover, the MIC is 3.7 µM (≈ 1.61 µg/mL) in assay [1] and 1.9 µM (≈ 0.827 µg/mL) in assay [2].

Regarding `CCOC(=O)c1cc(COc2ccnc3cc(Cl)ccc23)on1`, in the assay with Vero (setting [7]), the IC50 is more than 128 µM. The Ratio in assay [3] came out at 25. In addition, the minimal inhibitory concentration (MIC) in assay [1] came to 99.7 µM (≈ 33.2 µg/mL); in assay [2], 3.8 µM (≈ 1.26 µg/mL).

Take `CCOC(=O)c1cc(COc2ccnc3cc(C(F)(F)F)ccc23)on1`: the Ratio in assay [3] is recorded as 25. The results for the minimum inhibitory concentration (MIC) in assay [1] and in assay [2] were 81.9 µM (≈ 30 µg/mL) and 3.3 µM (≈ 1.21 µg/mL), respectively.

As to `CCOC(=O)c1cc(-c2cccc(Oc3cc(C(F)(F)F)nc4ccccc34)c2)on1`, in the assay with Vero (setting [7]), the IC50 is more than 128 µM. The minimal inhibitory concentration (MIC) in assay [1] stood at 3.7 µM (≈ 1.58 µg/mL); in assay [2], 0.95 µM (≈ 0.407 µg/mL).

`CCOC(=O)c1cc(COc2cc(C(F)(F)F)nc3c(C(F)(F)F)cccc23)on1`: in the assay on Vero (setting [7]), the IC50 is more than 128 µM. For the same molecule, the MIC in assay [4] was found to be 0.9 µM (≈ 0.391 µg/mL); in assay [5], 12.2 µM (≈ 5.3 µg/mL); in assay [1], 12.2 µM (≈ 5.3 µg/mL); in assay [2] it was 0.9 µM (≈ 0.391 µg/mL).

In the assay on Vero (setting [7]), `CCOC(=O)c1cc(COc2ccnc3ccccc23)on1` displayed an IC50 of more than 128 µM. Also, the MIC in assay [1] came to 13.2 µM (≈ 3.94 µg/mL); in assay [2], 25.1 µM (≈ 7.49 µg/mL).

Regarding `CCOC(=O)c1cc(COc2cc(C(F)(F)F)nc3c(C)cccc23)on1`, in the assay with Vero (setting [7]), the IC50 was more than 128 µM. Besides, the MIC in assay [1] came to 10.4 µM (≈ 3.96 µg/mL); in assay [2], 1.8 µM (≈ 0.685 µg/mL).

In the assay with Vero (setting [7]), `CCOC(=O)c1cc(COc2cc(C(F)(F)F)nc3c(C(F)(F)F)cc(OC)cc23)on1` gave a half-inhibitory concentration (IC50) of more than 128 µM. Moreover, in assay [2], it took 66.1 µM (≈ 30.7 µg/mL) to inhibit growth (MIC).

Consider `CCOC(=O)c1cc(COc2cc(C(=O)OCC)nc3ccccc23)on1`, for which, in the assay with Vero (setting [7]), the IC50 is more than 128 µM. Also, the MIC in assay [1] was found to be 15.7 µM (≈ 5.81 µg/mL); in assay [2], 7.9 µM (≈ 2.93 µg/mL).

In assay [2], `CCOC(=O)c1cc(Cn2ccc(=O)c3ccc(C(F)(F)F)cc32)on1` displayed an MIC of more than 128 µM.

Regarding `CCOC(=O)c1cc(COc2cc(C(F)(F)F)nc3ccccc23)on1`, the IC50 in the assay on Vero (setting [7]) is more than 128 µM. The MIC was 25.1 µM (≈ 9.19 µg/mL) in assay [1] and 3.2 µM (≈ 1.17 µg/mL) in assay [2].

The molecule `CCOC(=O)c1cc(COc2cc(C(F)(F)F)nc3cccc(C(F)(F)F)c23)on1` yielded an IC50 with Vero (setting [7]) of more than 128 µM. Further, it took 3.8 µM (≈ 1.65 µg/mL) to inhibit growth in assay [2] (MIC).

In the assay with Vero (setting [7]), `CCOC(=O)c1cc(COc2cc(C(F)(F)F)nc3cc(C(F)(F)F)cc(C(F)(F)F)c23)on1` registered an IC50 of more than 128 µM. For the same molecule, the MIC in assay [1] turned out to be 10 µM (≈ 5.02 µg/mL); in assay [2], 0.77 µM (≈ 0.387 µg/mL).

In the case of `CCOC(=O)c1cc(COc2cc(C(F)(F)F)nc3c(C(F)(F)F)cccc23)no1`, in the assay on Vero (setting [7]), the IC50 is more than 128 µM. This molecule also gave an MIC in assay [2] of 3.6 µM (≈ 1.56 µg/mL).

On to `CCOC(=O)c1nc(COc2cc(C(F)(F)F)nc3c(C(F)(F)F)cccc23)cs1`, for which, in the assay on Vero (setting [7]), the IC50 is more than 128 µM. The same molecule gave an MIC in assay [2] of 16.5 µM (≈ 7.43 µg/mL).

In the case of `CCOC(=O)c1ccc(COc2cc(C(F)(F)F)nc3c(C(F)(F)F)cccc23)o1`, the IC50 in the assay on Vero (setting [7]) was 118 µM. The molecule further displayed an MIC in assay [2] of more than 128 µM.

As to `CCC(=O)c1cc(COc2cc(C(F)(F)F)nc3c(C(F)(F)F)cccc23)on1`, the midpoint of inhibition with Vero (setting [7]), the IC50, lay at 64.9 µM. This molecule also showed an MIC in assay [2] of 27.4 µM (≈ 11.5 µg/mL).

As to `CCOC(=O)c1ccc(COc2cc(C(F)(F)F)nc3c(C(F)(F)F)cccc23)cc1`, in the assay with Vero (setting [7]), the IC50 was more than 128 µM. This molecule also yielded an MIC in assay [2] of more than 128 µM.

`O=[N+]([O-])c1ccc(COc2cc(C(F)(F)F)nc3c(C(F)(F)F)cccc23)o1` came in with an IC50 in the assay on Vero (setting [7]) of 15.4 µM. In addition, the MIC in assay [2] came to 6.3 µM (≈ 2.56 µg/mL).

Consider `CCOC(=O)c1cc(COc2ccnc3c(C(F)(F)F)cccc23)on1`, for which, in the assay on Vero (setting [7]), the IC50 is more than 128 µM. Also, the MIC in assay [1] worked out at 56.6 µM (≈ 20.7 µg/mL); in assay [2] it was 10.6 µM (≈ 3.88 µg/mL).

Take `CCOC(=O)c1cc(COc2cc(C(F)(F)F)nc3c(F)ccc(F)c23)on1`: the MIC in assay [1] came out at 52.8 µM (≈ 21.2 µg/mL); in assay [2], 41.2 µM (≈ 16.6 µg/mL).

In the assay on Vero (setting [7]), `CCOC(=O)c1cc(COc2cc(C(F)(F)F)nc3c(OC(F)(F)F)cccc23)on1` showed an IC50 of more than 128 µM. For the same molecule, the figures for the MIC in assay [1] and in assay [2] were 7 µM (≈ 3.15 µg/mL) and 2.6 µM (≈ 1.17 µg/mL), respectively.

In assay [2], `CCOC(=O)c1cc(COc2cc(C(F)(F)F)nc3c(F)cc(F)cc23)on1` showed an MIC of 14.6 µM (≈ 5.87 µg/mL).

In turn, `CCOC(=O)c1cc(CCOc2cc(C(F)(F)F)nc3c(C(F)(F)F)cccc23)on1` yielded an IC50 in the assay with Vero (setting [7]) of more than 128 µM. Moreover, the minimum inhibitory concentration (MIC) in assay [1] came to 9.9 µM (≈ 4.44 µg/mL); in assay [2], 3.4 µM (≈ 1.52 µg/mL).

In turn, `CCOC(=O)c1cc(COc2cc(C(F)(F)F)nc3cc(C(F)(F)F)ccc23)on1` came in with an IC50 with Vero (setting [7]) of more than 128 µM. Besides, the lowest concentration to inhibit growth in assay [2] (MIC) was 1.3 µM (≈ 0.565 µg/mL).

`CCOC(=O)c1cc(COc2cc(C(F)(F)F)nc3ccc(C(F)(F)F)cc23)on1` came in with an IC50 in the assay on Vero (setting [7]) of more than 128 µM. The Ratio in assay [3] is given as 2. In addition, the MIC in assay [1] amounted to 7.6 µM (≈ 3.3 µg/mL); in assay [2], 3.7 µM (≈ 1.61 µg/mL).

For `CCOC(=O)C1=NOC(COc2cc(C(F)(F)F)nc3c(C(F)(F)F)cccc23)C1` (configuration not stated), in the assay with Vero (setting [7]), the concentration for half-maximal inhibition (IC50) is more than 128 µM. The molecule also had an MIC in assay [2] of 22.2 µM (≈ 9.69 µg/mL).

For the molecule `FC(F)(F)c1cc(OCc2nnn[nH]2)c2cccc(C(F)(F)F)c2n1`, the MIC in assay [2] is more than 128 µM.

`CCOC(=O)c1cccc(COc2cc(C(F)(F)F)nc3c(C(F)(F)F)cccc23)n1` gave an MIC in assay [2] of more than 128 µM.

`CCOC(=O)c1coc(COc2cc(C(F)(F)F)nc3c(C(F)(F)F)cccc23)n1` registered an MIC in assay [2] of more than 128 µM.

In the assay with Vero (setting [7]), `NNC(=O)c1ccncc1` [ISONIAZID] yielded a 50% inhibitory concentration (IC50) of more than 128 µM. The MIC is more than 128 µM in assay [1] and 0.5 µM (≈ 0.0686 µg/mL) in assay [2].

As to `OC(c1cc(C(F)(F)F)nc2c(C(F)(F)F)cccc12)C1CCCCN1` (configuration not stated) [MEFLOQUINE], in assay [6], 13 µM (≈ 4.92 µg/mL) was the least that counted as inhibitory (MIC).

For `CO[C@H]1/C=C/O[C@@]2(C)Oc3c(C)c(O)c4c(O)c(c(/C=N/N5CCN(C)CC5)c(O)c4c3C2=O)NC(=O)/C(C)=C\C=C\[C@H](C)[C@H](O)[C@@H](C)[C@@H](O)[C@@H](C)[C@H](OC(C)=O)[C@@H]1C` [RIFAMPIN], the IC50 in the assay on Vero (setting [7]) and with Vero (vero) was 127 µM each time. For the same molecule, the MIC in assay [1] stood at 1.9 µM (≈ 1.56 µg/mL); in assay [2] it was 0.1 µM (≈ 0.0823 µg/mL).

On to `CN[C@@H]1[C@H](O[C@H]2[C@H](O[C@H]3[C@H](O)[C@@H](O)[C@H](N=C(N)N)[C@@H](O)[C@@H]3N=C(N)N)O[C@@H](C)[C@]2(O)C=O)O[C@@H](CO)[C@H](O)[C@H]1O` [STREPTOMYCIN], for which, in assay [2], inhibition of growth (MIC) required 0.3 µM (≈ 0.174 µg/mL).
